Experimental data: ChEMBL document CHEMBL5360580 (Eur J Med Chem, 2023)
Activity calls are given as the source filed them. No cut-off for these calls is given here.

Columns and labels:
[1] = Prodrug conversion in ICR mouse plasma assessed as oral bioavailability of compound 5-chloro-4-fluoro-2-hydroxy-N-(4-(trifluoromethoxy)phenyl)benzamide at 30 mg/kg measured upto 24 hrs by LC-MS/MS analysis; type: ADME, organism-based; details: in vivo
Procedure, shortened: (§1)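 Prodrugs were given to fasted ICR (CD-1) mice (N = 3) in DMSO/0.5% HMPC (5/95), at 30 mg/kg po or 2.5 mg/kg iv. Serum from femoral-vein blood taken 0.25–24 h was analysed by LC-MS/MS for the released parent compound, with mole correction applied to the parameters.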

[2] = Prodrug conversion in ICR mouse plasma assessed as Observed AUC (0 to infinity) of compound 5-chloro-4-fluoro-2-hydroxy-N-(4-(trifluoromethoxy)phenyl)benzamide at 30 mg/kg, po and 2.5 mg/kg, iv measured upto 24 hrs by LC-MS/MS analysis; type: ADME, organism-based; set-up: time < 24 hrs, dose 30 mg/kg, route po; details: in vivo; procedure, shortened: as §1
[3] = Prodrug conversion in ICR mouse plasma assessed as Cmax of compound 5-chloro-4-fluoro-2-hydroxy-N-(4-(trifluoromethoxy)phenyl)benzamide at 30 mg/kg, po and 2.5 mg/kg, iv measured upto 24 hrs by LC-MS/MS analysis; type: ADME, organism-based; set-up: time < 24 hrs, dose 30 mg/kg, route po; details: in vivo; procedure, shortened: as §1
[4] = Aqueous solubility of compound at 0.5 mg/mL in presence of acetonitrile by HPLC analysis; type: physicochemical; details: buffer
Procedure, shortened: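 Compound was suspended in water, vortexed vigorously and filtered through a 0.22 μm membrane. The filtrate was diluted 2-fold with 80% acetonitrile and analysed by reversed-phase amide HPLC. Concentration was read against a standard curve prepared from a 0.5 mg/mL solution in 80% acetonitrile. Single determination.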

[5] = Prodrug conversion in ICR mouse plasma assessed as Observed MRT (0 to infinity) of compound 5-chloro-4-fluoro-2-hydroxy-N-(4-(trifluoromethoxy)phenyl)benzamide at 30 mg/kg, po and 2.5 mg/kg, iv measured upto 24 hrs by LC-MS/MS analysis; type: ADME, organism-based; details: in vivo; procedure, shortened: as §1
[6] = Prodrug conversion in ICR mouse plasma assessed as half life of compound 5-chloro-4-fluoro-2-hydroxy-N-(4-(trifluoromethoxy)phenyl)benzamide at 30 mg/kg, po and 2.5 mg/kg, iv measured upto 24 hrs by LC-MS/MS analysis; type: ADME, organism-based; details: in vivo; procedure, shortened: as §1
[7] = Prodrug conversion in ICR mouse plasma assessed as AUClast of compound 5-chloro-4-fluoro-2-hydroxy-N-(4-(trifluoromethoxy)phenyl)benzamide at 30 mg/kg, po and 2.5 mg/kg, iv measured upto 24 hrs by LC-MS/MS analysis; type: ADME, organism-based; set-up: dose 30 mg/kg, time < 24 hrs, route po; details: in vivo; procedure, shortened: as §1
SARS-CoV-2 [8] = assay: Antiviral activity against SARS-CoV-2 infected in African green monkey Vero E6 cells assessed as inhibition of viral replication at 1 uM incubated for 24 hrs by IFA assay relative to control; type: functional; details: Severe acute respiratory syndrome coronavirus 2, Vero C1008
[9] = Half life in ICR mouse at 2.5 mg/kg, iv measured upto 24 hrs by LC-MS/MS analysis; type: ADME, organism-based; details: ICR, in vivo
Procedure, shortened: (§2)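 Male-unspecified ICR (CD-1) mice, N = 3 per group, were fasted 12 h. Compound in DMSO/0.5% HMPC (5/95, v/v) was given orally at 30 mg/kg or intravenously at 2.5 mg/kg. Femoral-vein blood was drawn at 0.25, 0.5, 1, 2, 4, 8 and 24 h, and serum analyte levels were measured by LC-MS/MS.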

[10] = Cmax in ICR mouse at 2.5 mg/kg, iv measured upto 24 hrs by LC-MS/MS analysis; type: ADME, organism-based; set-up: dose 2.5 mg/kg, time < 24 hrs, route iv; details: in vivo; procedure, shortened: as §2
[11] = Observed MRT (0 to infinity) in ICR mouse at 2.5 mg/kg, iv measured upto 24 hrs by LC-MS/MS analysis; type: ADME, organism-based; details: ICR, in vivo; procedure, shortened: as §2
[12] = AUClast in ICR mouse at 2.5 mg/kg, iv measured upto 24 hrs by LC-MS/MS analysis; type: ADME, organism-based; set-up: dose 2.5 mg/kg, time < 24 hrs, route iv; details: ICR, in vivo; procedure, shortened: as §2
[13] = Observed AUC (0 to infinity) in ICR mouse at 2.5 mg/kg, iv measured upto 24 hrs by LC-MS/MS analysis; type: ADME, organism-based; set-up: dose 2.5 mg/kg, time < 24 hrs, route iv; details: ICR, in vivo; procedure, shortened: as §2
[14] = Selectivity index, ratio of CC50 for cytotoxicity against African green monkey Vero E6 to EC50 for antiviral activity against SARS-CoV-2 infected in African green monkey Vero E6 cells; type: toxicity, cell-based, Vero C1008; details: read-out: Ratio CC50/EC50
SARS-CoV-2 [15] = assay: Antiviral activity against SARS-CoV-2 infected in African green monkey Vero E6 cells assessed as inhibition of viral replication incubated for 24 hrs by IFA assay; type: functional, organism-based; details: Severe acute respiratory syndrome coronavirus 2, Vero C1008, 24 h
Vero C1008 [16] = assay: Cytotoxicity against African green monkey Vero E6 cells assessed as reduction in cell viability measured after 48 hrs by CCK-8 assay; type: toxicity, cell-based; details: chlorocebus sabaeus, vero c1008, 48 h
Vero C1008 [17] = assay: Downregulation of BECN1 level in African green monkey Vero E6 cells at 10 uM measured after 16 hrs by Western blotting analysis; type: functional, cell-based; details: Chlorocebus sabaeus
Procedure, shortened: (§3)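 Vero-E6 cells in DMEM with 10% FBS were cultured overnight at 37 °C, 5% CO2, then treated with a concentration series for 16 h. Lysates were made in RIPA on ice and equalised for protein by BCA. Blots were probed for SKP2 or Beclin-1 plus β-actin and detected by ECL. The band-intensity ratio to β-actin was normalised to DMSO control.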

[18] = Observed AUC (0 to infinity) in ICR mouse at 30 mg/kg, po measured upto 24 hrs by LC-MS/MS analysis; type: ADME, organism-based; set-up: dose 30 mg/kg, time < 24 hrs, route po; details: in vivo; procedure, shortened: as §2
[19] = AUClast in ICR mouse at 30 mg/kg, po measured upto 24 hrs by LC-MS/MS analysis; type: ADME, organism-based; set-up: dose 30 mg/kg, time < 24 hrs, route po; details: in vivo; procedure, shortened: as §2
Vero C1008 [20] = assay: Downregulation of SKP2 level in African green monkey Vero E6 cells at 0.3 to 10 uM measured after 16 hrs by Western blotting analysis; type: functional, cell-based; details: Chlorocebus sabaeus, dose 0.3-10 µM; procedure, shortened: as §3
[21] = Cmax in ICR mouse at 30 mg/kg, po measured upto 24 hrs by LC-MS/MS analysis; type: ADME, organism-based; set-up: dose 30 mg/kg, time < 24 hrs, route po; details: in vivo; procedure, shortened: as §2
Vero C1008 [22] = assay: Downregulation of BECN1 level in African green monkey Vero E6 cells at 1 to 3 uM measured after 16 hrs by Western blotting analysis; type: functional, cell-based; details: Chlorocebus sabaeus, dose 1-3 µM; procedure, shortened: as §3
[23] = Half life in ICR mouse at 30 mg/kg, po measured upto 24 hrs by LC-MS/MS analysis; type: ADME, organism-based; details: in vivo; procedure, shortened: as §2
SARS-CoV-2 [24] = assay: Antiviral activity against SARS-CoV-2 infected in African green monkey Vero E6 cells assessed as inhibition of viral replication at 2.5 uM incubated for 24 hrs by IFA assay relative to control; type: functional; details: Severe acute respiratory syndrome coronavirus 2, Vero C1008
[25] = Observed MRT (0 to infinity) in ICR mouse at 30 mg/kg, po measured upto 24 hrs by LC-MS/MS analysis; type: ADME, organism-based; details: in vivo; procedure, shortened: as §2

CC(C)C(=O)Oc1cc(F)c(Cl)cc1C(=O)Nc1ccc(OC(F)(F)F)cc1
F [1]: 39.75%
AUC [2]: 17551 ng·h/mL
Cmax [3]: 5175 ng/mL
solubility [4]: 0.53 µg/mL
MRT [5]: 5.52 h
t1/2 [6]: 3.03 h
AUClast [7]: 17393 ng·h/mL

O=C(Nc1ccc(C(F)(F)F)cc1)c1ccccc1O
inhibition at 1 µM (SARS-CoV-2 [8]): < 10%

CC(=O)Oc1cc(F)c(Cl)cc1C(=O)Nc1ccc(OC(F)(F)F)cc1
F [1]: 37.61%
AUC [2]: 16726 ng·h/mL
Cmax [3]: 4771 ng/mL
solubility [4]: 0.71 µg/mL
MRT [5]: 6.03 h
t1/2 [6]: 3.57 h
AUClast [7]: 16458 ng·h/mL

Oc1ccc(Cl)cc1-c1nnc(-c2ccc(C(F)(F)F)cc2)o1
inhibition at 1 µM (SARS-CoV-2 [8]): < 10%

CC(=O)Nc1ccc(NC(=O)c2cc(Cl)ccc2O)c(Cl)c1
inhibition at 1 µM (SARS-CoV-2 [8]): < 10%

Nc1ccc(NC(=O)c2cc(Cl)ccc2O)c(Cl)c1
inhibition at 1 µM (SARS-CoV-2 [8]): < 10%

C[C@H](N)C(=O)Oc1cc(F)c(Cl)cc1C(=O)Nc1ccc(OC(F)(F)F)cc1.Cl
half-life [9]: 2.92 h
Cmax [10]: 3360 ng/mL
MRT inf [11]: 5.02 h
AUC(0-t) at 24 h [12]: 6670 ng·h/mL
AUC(0-inf) [13]: 6700 ng·h/mL

Oc1ccc(Cl)cc1-c1nnc(-c2ccc(C(F)(F)F)cc2)[nH]1
inhibition at 1 µM (SARS-CoV-2 [8]): < 10%

N#Cc1ccc(Cl)cc1C(=O)Nc1ccc(C(F)(F)F)cc1
inhibition at 1 µM (SARS-CoV-2 [8]): < 10%

O=C(Nc1ccc(C(F)(F)F)cc1)c1cc(F)ccc1O
selectivity ratio [14]: 0.98
inhibition at 1 µM (SARS-CoV-2 [8]): 92%
EC50 (SARS-CoV-2 [15]): 1640 nM
CC50 (Vero C1008 [16]): 1610 nM

O=C(Nc1ccc(C(F)(F)F)cc1)c1cc(Cl)cc([N+](=O)[O-])c1O
inhibition at 1 µM (SARS-CoV-2 [8]): 50%

O=C(Nc1ccc(OC(F)(F)F)cc1)c1cc(Cl)ccc1O
inhibition at 1 µM (SARS-CoV-2 [8]): 55%

CS(=O)(=O)Nc1ccc(NC(=O)c2cc(Cl)ccc2O)c(Cl)c1
inhibition at 1 µM (SARS-CoV-2 [8]): < 10%

O=C(Nc1ccc([N+](=O)[O-])cc1Cl)c1cc(Cl)ccc1O [NICLOSAMIDE]
Activity (Vero C1008 [17]): Active
AUC [18]: 522 ng·h/mL
AUClast [19]: 478 ng·h/mL
Activity (Vero C1008 [20]): Active
Cmax [21]: 428 ng/mL
Activity (Vero C1008 [22]): Active
solubility [4]: 0.16 µg/mL
t1/2 [23]: 1.99 h
inhibition at 2.5 µM (SARS-CoV-2 [24]): 39%
MRT [25]: 2.81 h
CC50 (Vero C1008 [16]): 1960 nM
